In brackets after ≈: the same amount, converted by molar mass.
Key:
Type in all cases: functional
Aspergillus fumigatus [1] = experiment: Antifungal activity against Aspergillus fumigatus NCIM 902 at MIC after 3 to 4 days by agar well diffusion method
Procedure, shortened: (§1)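 Sabouraud agar (peptone, D-glucose, agar; pH 5.7) seeded with spore suspension made by transferring a loopful of fungus to 3 mL normal saline. Excess decanted, plates dried 1 h at 37 °C. Compounds in DMSO at MIC added to punched wells; DMSO control. Triplicate plates kept 3–4 days at 37 °C.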

Staphylococcus aureus [2] = experiment: Antibacterial activity against Staphylococcus aureus ATCC 25923 after 16 to 18 hrs by serial plate dilution method
Procedure, shortened: (§2)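 Drug serially diluted in Mueller–Hinton broth in tubes, adjusted to pH 5.0 with phosphate buffer. Inoculated with standardized bacterial suspension and incubated 16–18 h at 37 °C. MIC taken as lowest concentration with no visible growth.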

Escherichia coli [3] = experiment: Antibacterial activity against Escherichia coli ATCC 25922 after 16 to 18 hrs by serial plate dilution method; procedure, shortened: as §2
Pseudomonas aeruginosa [4] = experiment: Antibacterial activity against Pseudomonas aeruginosa ATCC 27853 after 16 to 18 hrs by serial plate dilution method; procedure, shortened: as §2
Klebsiella pneumoniae [5] = experiment: Antibacterial activity against recultured Klebsiella pneumoniae after 16 to 18 hrs by serial plate dilution method; procedure, shortened: as §2
Staphylococcus aureus [6] = experiment: Antibacterial activity against Staphylococcus aureus ATCC 25923 at MIC after 3 to 4 days by agar well diffusion method
Escherichia coli [7] = experiment: Antibacterial activity against Escherichia coli ATCC 25922 at MIC after 3 to 4 days by agar well diffusion method
Pseudomonas aeruginosa [8] = experiment: Antibacterial activity against Pseudomonas aeruginosa ATCC 27853 at MIC after 3 to 4 days by agar well diffusion method
Klebsiella pneumoniae [9] = experiment: Antibacterial activity against recultured Klebsiella pneumoniae at MIC after 3 to 4 days by agar well diffusion method
Talaromyces marneffei [10] = experiment: Antifungal activity against recultured Penicillium marneffei by serial plate dilution method
[11] = tested on: Trichophyton mentagrophytes; experiment: Antifungal activity against recultured Trichophyton mentagrophytes by serial plate dilution method
Aspergillus flavus [12] = experiment: Antifungal activity against Aspergillus flavus NCIM 524 by serial plate dilution method
Aspergillus fumigatus [13] = experiment: Antifungal activity against Aspergillus fumigatus NCIM 902 by serial plate dilution method
Talaromyces marneffei [14] = experiment: Antifungal activity against recultured Penicillium marneffei at MIC after 3 to 4 days by agar well diffusion method; procedure, shortened: as §1
[15] = tested on: Trichophyton mentagrophytes; experiment: Antifungal activity against recultured Trichophyton mentagrophytes at MIC after 3 to 4 days by agar well diffusion method; procedure, shortened: as §1
Aspergillus flavus [16] = experiment: Antifungal activity against Aspergillus flavus NCIM 524 at MIC after 3 to 4 days by agar well diffusion method; procedure, shortened: as §1

SMILES	inhibition zone (IZ) (Aspergillus fumigatus [1]) [mm]	MIC (Staphylococcus aureus [2]) [µg/mL]	MIC (Escherichia coli [3]) [µg/mL]	MIC (Pseudomonas aeruginosa [4]) [µg/mL]	MIC (Klebsiella pneumoniae [5]) [µg/mL]	inhibition zone (IZ) (Staphylococcus aureus [6]) [mm]	inhibition zone (IZ) (Escherichia coli [7]) [mm]	inhibition zone (IZ) (Pseudomonas aeruginosa [8]) [mm]	inhibition zone (IZ) (Klebsiella pneumoniae [9]) [mm]	MIC (Talaromyces marneffei [10]) [µg/mL]	MIC [11] [µg/mL]	MIC (Aspergillus flavus [12]) [µg/mL]	MIC (Aspergillus fumigatus [13]) [µg/mL]	inhibition zone (IZ) (Talaromyces marneffei [14]) [mm]	inhibition zone (IZ) [15] [mm]	inhibition zone (IZ) (Aspergillus flavus [16]) [mm]
Oc1c(-c2nnc(S)n2Cc2ccccc2)cnc2c(C(F)(F)F)cccc12	<10	50 (≈ 124 µM)	50 (≈ 124 µM)	50 (≈ 124 µM)	50 (≈ 124 µM)	<10	<10	<10	<10	50 (≈ 124 µM)	50 (≈ 124 µM)	50 (≈ 124 µM)	50 (≈ 124 µM)	<10	<10	<10
FC(F)(F)c1cccc2c(Cl)c(-c3nnc(S)n3-c3ccccc3)cnc12	16	6.25 (≈ 15.4 µM)	6.25 (≈ 15.4 µM)	6.25 (≈ 15.4 µM)	6.25 (≈ 15.4 µM)	16	20	16	16	6.25 (≈ 15.4 µM)	6.25 (≈ 15.4 µM)	6.25 (≈ 15.4 µM)	6.25 (≈ 15.4 µM)	16	20	16
FC(F)(F)c1cccc2c(NC3CC3)c(-c3nnc(S)n3-c3ccccc3)cnc12	16	6.25 (≈ 14.6 µM)	6.25 (≈ 14.6 µM)	6.25 (≈ 14.6 µM)	6.25 (≈ 14.6 µM)	16	20	16	16	6.25 (≈ 14.6 µM)	6.25 (≈ 14.6 µM)	6.25 (≈ 14.6 µM)	6.25 (≈ 14.6 µM)	16	20	16
COCCn1c(S)nnc1-c1cnc2c(C(F)(F)F)cccc2c1N1CCC(CCCO)CC1	<10	6.25 (≈ 12.6 µM)	6.25 (≈ 12.6 µM)	50 (≈ 101 µM)	50 (≈ 101 µM)	16	20	<10	<10	50 (≈ 101 µM)	50 (≈ 101 µM)	50 (≈ 101 µM)	50 (≈ 101 µM)	<10	<10	<10
COCCn1c(S)nnc1-c1cnc2c(C(F)(F)F)cccc2c1NC1CC1	16	6.25 (≈ 15.3 µM)	6.25 (≈ 15.3 µM)	6.25 (≈ 15.3 µM)	6.25 (≈ 15.3 µM)	16	20	16	16	6.25 (≈ 15.3 µM)	6.25 (≈ 15.3 µM)	6.25 (≈ 15.3 µM)	6.25 (≈ 15.3 µM)	16	20	16
FC(F)(F)c1cccc2c(N3CCN(C4CCCCC4)CC3)c(-c3nnc(S)n3-c3ccccc3)cnc12	<10	50 (≈ 92.8 µM)	6.25 (≈ 11.6 µM)	50 (≈ 92.8 µM)	50 (≈ 92.8 µM)	<10	20	<10	<10	50 (≈ 92.8 µM)	50 (≈ 92.8 µM)	50 (≈ 92.8 µM)	50 (≈ 92.8 µM)	<10	<10	<10
CC(C)N1CCN(c2c(-c3nnc(S)n3-c3ccccc3)cnc3c(C(F)(F)F)cccc23)CC1	<10	50 (≈ 100 µM)	6.25 (≈ 12.5 µM)	50 (≈ 100 µM)	50 (≈ 100 µM)	<10	20	<10	<10	50 (≈ 100 µM)	50 (≈ 100 µM)	50 (≈ 100 µM)	50 (≈ 100 µM)	<10	<10	<10
CC(C)(C)CCNc1c(-c2nnc(S)n2Cc2ccccc2)cnc2c(C(F)(F)F)cccc12	10	12.5 (≈ 25.7 µM)	12.5 (≈ 25.7 µM)	12.5 (≈ 25.7 µM)	12.5 (≈ 25.7 µM)	10	16	10	12	12.5 (≈ 25.7 µM)	12.5 (≈ 25.7 µM)	12.5 (≈ 25.7 µM)	12.5 (≈ 25.7 µM)	10	16	10
FC(F)(F)c1cccc2c(N3CCOCC3)c(-c3nnc(S)n3-c3ccccc3)cnc12	16	6.25 (≈ 13.7 µM)	6.25 (≈ 13.7 µM)	6.25 (≈ 13.7 µM)	6.25 (≈ 13.7 µM)	16	20	16	16	6.25 (≈ 13.7 µM)	6.25 (≈ 13.7 µM)	6.25 (≈ 13.7 µM)	6.25 (≈ 13.7 µM)	16	20	16
COCCn1c(S)nnc1-c1cnc2c(C(F)(F)F)cccc2c1O	16	6.25 (≈ 16.9 µM)	6.25 (≈ 16.9 µM)	6.25 (≈ 16.9 µM)	6.25 (≈ 16.9 µM)	16	20	16	16	6.25 (≈ 16.9 µM)	6.25 (≈ 16.9 µM)	6.25 (≈ 16.9 µM)	6.25 (≈ 16.9 µM)	16	20	16
FC(F)(F)c1cccc2c(N3CCOCC3)c(-c3nnc(S)n3Cc3ccccc3)cnc12	10	6.25 (≈ 13.3 µM)	12.5 (≈ 26.5 µM)	50 (≈ 106 µM)	50 (≈ 106 µM)	16	16	<10	<10	12.5 (≈ 26.5 µM)	12.5 (≈ 26.5 µM)	12.5 (≈ 26.5 µM)	12.5 (≈ 26.5 µM)	10	16	10
COCCn1c(S)nnc1-c1cnc2c(C(F)(F)F)cccc2c1N1CCN(C2CCCCC2)CC1	<10	50 (≈ 96 µM)	6.25 (≈ 12 µM)	50 (≈ 96 µM)	50 (≈ 96 µM)	<10	20	<10	<10	50 (≈ 96 µM)	6.25 (≈ 12 µM)	50 (≈ 96 µM)	50 (≈ 96 µM)	<10	20	<10
FC(F)(F)c1cccc2c(NC3CCCCC3)c(-c3nnc(S)n3Cc3ccccc3)cnc12	10	12.5 (≈ 25.8 µM)	12.5 (≈ 25.8 µM)	12.5 (≈ 25.8 µM)	12.5 (≈ 25.8 µM)	10	16	10	12	12.5 (≈ 25.8 µM)	12.5 (≈ 25.8 µM)	12.5 (≈ 25.8 µM)	12.5 (≈ 25.8 µM)	10	16	10
COCCn1c(S)nnc1-c1cnc2c(C(F)(F)F)cccc2c1N1CCOCC1	16	6.25 (≈ 14.2 µM)	6.25 (≈ 14.2 µM)	6.25 (≈ 14.2 µM)	6.25 (≈ 14.2 µM)	16	20	16	16	6.25 (≈ 14.2 µM)	6.25 (≈ 14.2 µM)	6.25 (≈ 14.2 µM)	6.25 (≈ 14.2 µM)	16	20	16

From ChEMBL document CHEMBL1155347, “Synthesis and antimicrobial activities of novel quinoline derivatives carrying 1,2,4-triazole moiety” (2009)
